High-throughput results deposited in PubChem by Broad Institute.
The list is not random: actives were taken first. Their share in the collection is about 3.7%.
ERAP1 inh: human ERAP1 aminopeptidase inhibitors, primary screen, biochemical, single point, plate reader; Endoplasmic reticulum aminopeptidase 1 (Homo sapiens), Q9NZ08; recombinant ERAP1, Leu-AMC fluorescence, 60 min; inhibition, % at 10.7 µM; 0.15% of 340,000 active;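 active = mean replicate inhibition of at least 30%, or all replicates individually reaching that 30% level; inactive = mean below 30% and not every replicate reaching it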;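 also: 0% = neutral control wells and 100% = L-leucinethiol positive control wells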
FGF22 binding: binders of human FGF22 protein, primary screen, FGF22 synaptogenesis inhibitor project, biophysical, thermal shift, single point | recombinant FGF22 thermal shift, SYPRO orange fluorescence; percent of sucrose octasulfate shift, DMSO zero | 1.5% of 340,000 active | activity (Tm shift, normalised), % at 9.99 µM | Fibroblast growth factor 22 (Homo sapiens), Q9HCT0;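 active = mean Tm shift, scaled 0 neutral to 100 positive control, at about 1.3% or above, every replicate too, limit read from the data; inconclusive = no clear call, values can overlap the other calls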
F508del corr: F508del CFTR correction, initial screen, CFBE line, single point | activity (quench increase), % at 7.58 µM | 0.36% of 350,000 active | CFBE cells, YFP halide quenching; stimulated with forskolin plus potentiator P3; % fluorescence drop versus neutral controls;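 active = mean added fluorescence quench of at least 8% versus neutral control, with both replicates also reaching 8%; inconclusive = only one of the mean or replicate conditions met; inactive = mean below 8% and not both replicates reaching 8%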;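 also: cells transiently co-express mutant CFTR-F508del with the halide-sensitive YFP; corrector assay measuring rescue of mutant channel to the surface after 24 h compound exposure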
DENV2 CPE rescue: inhibitors of DENV2 cytopathic effect, primary screen, cell-based, plate reader, single concentration; 1.7% of 350,000 active; DENV2-infected cells, cytopathic effect rescue; CPE inhibition, % at 9.99 µM; in the data active = CPE inhibition above about 20%, passing the limit was not always enough; inconclusive = no clear call, values can overlap the other calls; tested in BHK-21 cells;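 also: 0% = median of neutral control wells and 100% = median of positive control wells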
E-selectin induc: E-selectin induction in HUVECs, primary screen, imaging, HUVEC, immunofluorescence imaging, single point. P16581. normalized: neutral wells 0, TNF-alpha wells 100. activation, % at 7.58 µM. 0.37% of 260,000 active. AID 686992, 2013;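 active = mean E-selectin-positive cell signal at least 10% of the positive control, reached in at least 60% of replicates, without over 20% cell loss; inconclusive = no rule given, readout overlaps actives, possibly toxicity-flagged; inactive = the rest, including those meeting only one limit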
Target sequence (P16581 whole entry, looked up): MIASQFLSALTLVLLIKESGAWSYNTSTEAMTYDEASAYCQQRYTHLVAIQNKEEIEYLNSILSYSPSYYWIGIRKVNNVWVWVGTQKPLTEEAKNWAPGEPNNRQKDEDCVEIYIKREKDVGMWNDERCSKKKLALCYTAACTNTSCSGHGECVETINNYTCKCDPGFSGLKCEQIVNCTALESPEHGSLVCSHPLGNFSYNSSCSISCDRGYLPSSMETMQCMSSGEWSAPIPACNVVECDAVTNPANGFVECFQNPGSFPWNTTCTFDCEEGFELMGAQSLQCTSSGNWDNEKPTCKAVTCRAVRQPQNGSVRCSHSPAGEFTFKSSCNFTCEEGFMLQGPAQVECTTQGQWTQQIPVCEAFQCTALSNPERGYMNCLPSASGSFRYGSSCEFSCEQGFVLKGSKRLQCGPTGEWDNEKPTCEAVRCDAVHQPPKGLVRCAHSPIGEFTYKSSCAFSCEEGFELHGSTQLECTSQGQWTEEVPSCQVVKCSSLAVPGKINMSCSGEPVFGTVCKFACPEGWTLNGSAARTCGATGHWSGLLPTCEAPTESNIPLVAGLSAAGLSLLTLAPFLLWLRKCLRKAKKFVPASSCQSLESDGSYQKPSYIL
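System: HUVEC, human umbilical vein endothelial cells; quantity: 3,000 cells/well; buffer or medium: EGM-2 medium, gelatin-coated wells; dosing: single-point compound dose; detection: immunofluorescence imaging; evaluation: % PE-positive cells; benchmarks: TNF-alpha, DMSO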
* hit, by the source's call; ? = inconclusive; . = no result shown.

SMILES	ERAP1 inh	FGF22 binding	F508del corr	DENV2 CPE rescue	E-selectin induc
CC(C)NC(=O)N(C)C[C@H]1Oc2ccc(NC(=O)CCC(F)(F)F)cc2C(=O)N([C@@H](C)CO)C[C@@H]1C	0	0	2	23*	-6
CCC(=O)Nc1ccc(-c2cc3ccccc3oc2=O)cc1	-2	0	-3	13	.
Brc1cnc2nc(SCc3nc4ccccc4[nH]3)[nH]c2c1	2	0	1	?	53*
C[C@H]1CN([C@@H](C)CO)C(=O)c2cccc(NC(=O)Nc3ccccc3)c2O[C@H]1CN(C)C(=O)Nc1ccccc1	.	.	-1	.	0
COc1ccc2c3c(n(C)c2c1)[C@H](CO)N(Cc1ccccc1F)CC31CCN(C(C)=O)CC1	.	.	0	93*	0
CCOc1ccccc1N1CCN(C(=O)c2cc(S(=O)(=O)N3CCCCC3)ccc2C)CC1	1	0	4	-6	-2
Cc1ccc(S(=O)(=O)N(C)C[C@H]2OCCCC[C@@H](C)Oc3ccc(NC(=O)CCC(F)(F)F)cc3C(=O)N([C@H](C)CO)C[C@@H]2C)cc1	.	.	-2	5	.
Cc1ccc2sc(C)[n+](CCCS(=O)(=O)[O-])c2c1	1	0	.	-3	.
COc1ccccc1N1CCN(C2CCC(C)CC2)CC1 (stereo unspecified)	-2	0	-1	9	.
COc1ccccc1C(O)(C(=O)NNc1ccccc1C)c1ccccc1OC	0	43*	-2	2	.
O=[N+]([O-])c1c(Nc2ccc(O)cc2)cc(Cl)c2nonc12	42*	0	-12	6	0
CN(C)CCCNC(CC(=O)Nc1cccc([N+](=O)[O-])c1)C(=O)O (stereo unspecified)	-2	0	0	48*	.
Cc1c(-c2ccnc3cc(C(=O)O)nn23)cnn1C	-6	42	3	.	.
N#CCC(=O)N/N=C/c1cn(Cc2ccccc2C#N)c2ccccc12	.	0	4	2	5
C[C@@H]1CN([C@@H](C)CO)S(=O)(=O)c2ccc(C3=CCCC3)cc2O[C@H]1CN(C)Cc1ccncc1	-2	0	0	-1	0
COc1cc(NS(=O)(=O)c2ccc(NC(=S)NC(C)=O)cc2)nc(OC)n1	5	0	-2	10	0
Cc1ccc2c(c1)-n1c(nc3ccc(C)cc3c1=O)C(Cc1ccc(O)cc1)NC2=O (stereo unspecified)	-2	0	3	33*	0
COc1ccc(N2CCN(C(c3cccs3)C(C)NC(=O)c3ccc4c(c3)OCO4)CC2)cc1 (stereo unspecified)	1	43*	-2	-5	.
C[C@@H]1CN([C@H](C)CO)C(=O)Cc2cc(NC(=O)Nc3ccc(C(F)(F)F)cc3)ccc2O[C@@H]1CN(C)C(=O)Nc1ccc(C(F)(F)F)cc1	-1	1	-2	-10	2
COc1ccc(C(=O)C2CCCN(C(=O)Cc3c(C)noc3C)C2)cc1OC (stereo unspecified)	-3	43*	0	10	0
NC(=O)CC(NC(=O)c1ccc(Br)cc1)c1ccc(NCCc2ccc(F)cc2)c([N+](=O)[O-])c1 (stereo unspecified)	.	0	2	1	0
CS(=O)(=O)N1CCN(c2ccc(NC(=S)NC(=O)c3ccc4c(c3)OCO4)cc2)CC1	-3	44*	0	-1	0
O=C1O[C@@H](c2ccccc2)[C@@H](c2ccccc2)N2[C@@H](c3ccccc3OCCO)[C@]3(C(=O)Nc4ccc(C#CCCO)cc43)[C@@H](C(=O)O)[C@H]12	3	16*	-1	20	.
CC(NC(=O)Cn1cccc1C(=O)c1ccccc1)c1ccc2c(c1)OCCO2 (stereo unspecified)	-4	43*	2	4	2
Cc1noc(C)c1S(=O)(=O)Nc1ccc2c(c1)C(=O)N([C@H](C)CO)C[C@H](C)[C@@H](CN(C)Cc1ccc(C(F)(F)F)cc1)O2	2	0	-3	-2	0
SMILES	ERAP1 inh	FGF22 binding	F508del corr	DENV2 CPE rescue	E-selectin induc
CCC(OC(=O)c1nsc(Cl)c1Cl)C(=O)NCc1ccco1 (stereo unspecified)	.	.	.	.	-1
COc1cccc(CC(=O)OCC(=O)Nc2nnc(-c3ccccc3)o2)c1	-1	.	1	103*	0
COCC(=O)N1CC(=O)N2[C@H](CO)[C@H](c3ccc(C#Cc4cccc(OC)c4)cc3)[C@@H]2C1	1	.	-2	40*	0
C[C@H]1CN([C@@H](C)CO)S(=O)(=O)c2ccc(C#CCN(C)C)cc2O[C@H]1CN(C)Cc1ccc(F)cc1	1	0	3	-4	0
O=C(Oc1ccc(F)cc1)c1ccc2c(=O)n3c(nc2c1)CCC3	32*	0	-1	-8	3
Cc1cc(O)c2c(c1)C(=O)c1cccc(O)c1C2=O	-2	0	1	-1	.
CC(=O)N1[C@H](CNC(=O)C2CC2)[C@H](c2ccc(-c3cccc(F)c3)cc2)[C@@H]1CO	2	0	3	28*	0
O=C(N/N=C/c1c[nH]c2ccccc12)c1ccccc1	-1	0	1	-1	.
O=c1cc(-c2ccc(O)c(-c3c(O)cc(O)c4c(=O)cc(-c5ccc(O)cc5)oc34)c2)oc2cc(O)cc(O)c12	6	45*	3	.	0
Cc1cc(C)n2c(Nc3ccc4c(c3)OCCO4)c(-c3cc4ccccc4o3)nc2n1	0	0	-2	1	0
O=C(c1cccc(F)c1)N1CC2(C1)[C@H](c1ccccc1)[C@H](CO)N2C(=O)C1CC1	1	0	4	34*	0
Cc1cccn2c(=O)c3cc(C(=O)NCC4CCCO4)c(=N)n(CC4CCCO4)c3nc12 (stereo unspecified)	82*	0	0	?	.
CCCC#Cc1cnc2c(c1)C(=O)N([C@@H](C)CO)C[C@@H](C)[C@H](CN(C)C(=O)Nc1ccccc1OC)O2	5	1	1	-7	0
C[C@@H]1OC(Nc2ccc(N=Nc3ccccc3)cc2)[C@H](O)[C@H](O)[C@H]1O (stereo partly specified)	17	0	0	4	.
CO[C@@H]1CN(C)C(=O)c2cc(NS(C)(=O)=O)ccc2OC[C@H](C)N(C(=O)C2CC2)C[C@H]1C	0	0	-1	12	0
C[C@H](CO)N1C[C@H](C)[C@H](CN(C)S(C)(=O)=O)Oc2c(NC(=O)Nc3ccc(F)cc3)cccc2C1=O	0	0	-3	-8	.
CCC(=O)N1CC[C@@H]2[C@H](CO)Nc3ccc(-c4cccc(C#N)c4)cc3[C@@H]21	.	0	-1	137*	0
FC(F)(F)c1cc(CCN2CCNC[C@H]2Cc2cccc3ccccc23)cc(C(F)(F)F)c1	4	0	3	84*	0
CSc1nc2ccccc2s1	3	0	0	17	.
C[C@@H]1CCCCO[C@@H](CN(C)S(=O)(=O)c2ccc(Cl)cc2)[C@@H](C)CN([C@@H](C)CO)C(=O)c2cc(NC(=O)Nc3ccc(F)cc3)ccc2O1	-1	0	3	29*	.
Cc1ccc(S(=O)(=O)Nc2cccc(C(=O)NCCCn3ccnc3)c2)cc1F	-2	0	-3	54*	1
